Calls of active or inactive are those of the source. No cut-off for these calls is given here.
Assays:
[1] = Inhibition of protein A binding to horseradish peroxidase-conjugated human IgG in PBS solution by Protein A human IgG competitive ELISA
In short: (§1)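 Plate wells coated overnight at 4 °C with protein A (0.8 ug/well), washed with PBS, and blocked with 2% BSA for 1 h at 37 °C. Compound diluted in PBS or PBS–20% DMSO was added with HRP-conjugated human IgG and incubated 1 h at 37 °C. After washing, bound HRP-IgG was developed with ABTS for 20 min in the dark at room temperature and read at 405 nm. IC50 is the concentration inhibiting 50% binding.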

[2] = Inhibition of protein A binding to horseradish peroxidase-conjugated human IgG in 20% DMSO/PBS solution by Protein A human IgG competitive ELISA; in short: as §1
[3] = test system: Mus musculus; assay: Reduction of antibody immune complexes in NZB/NZW-F1 mouse systemic lupus erythematosus model at 50 mg/kg, iv administered once weekly starting from week 12 relative to untreated control; type: functional, organism-based; parameters: dose 50 mg/kg
[4] = target: T1, Low affinity immunoglobulin gamma Fc region receptor II-a (Homo sapiens, UniProt P12318); assay: Inhibition of heat aggregated human IgG binding to human Fc-gamma-R2a
T1 sequence (P12318 whole entry): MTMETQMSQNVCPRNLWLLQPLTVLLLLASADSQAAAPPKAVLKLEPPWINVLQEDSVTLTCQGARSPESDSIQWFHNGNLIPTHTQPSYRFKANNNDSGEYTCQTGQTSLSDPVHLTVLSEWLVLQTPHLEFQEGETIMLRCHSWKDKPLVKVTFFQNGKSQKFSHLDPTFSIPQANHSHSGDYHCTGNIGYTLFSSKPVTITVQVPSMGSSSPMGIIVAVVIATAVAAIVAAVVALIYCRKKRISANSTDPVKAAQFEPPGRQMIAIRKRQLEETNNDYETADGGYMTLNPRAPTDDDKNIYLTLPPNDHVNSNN

[5] = target: Low affinity immunoglobulin gamma Fc region receptor III-B (Homo sapiens, UniProt O75015); assay: Inhibition of heat aggregated human IgG binding to human Fc-gamma-R3b
[6] = test system: Mus musculus; assay: Reduction of anti-dsDNA antibody levels in NZB/NZW-F1 mouse systemic lupus erythematosus model at 50 mg/kg, iv administered once weekly starting from week 12 relative to untreated control; type: functional
In short: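 NZB/NZW F1 hybrid mice were given 50 mg/kg intravenously once weekly from week 12, against vehicle-treated controls. Serum anti-dsDNA autoantibodies were measured by a literature method, and total IgG was also monitored.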

[7] = Inhibition of protein A binding to heat aggregated human IgG
[8] = test system: Mus musculus; assay: Reduction of immune complex deposits in homozygous fas mutant MRL/lpr mouse systemic lupus erythematosus model at 50 mg/kg, iv administered once weekly for 5 consecutive weeks between 18 and 22 weeks by electron microscopy; type: functional, organism-based; parameters: dose 50 mg/kg
In short: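 MRL/lpr mice (homozygous fas mutation) received 50 mg/kg or vehicle intravenously once a week for 5 consecutive weeks, between weeks 18 and 22. Mice were then sacrificed, and immune complex deposition in kidney tissue was recorded by electron microscopy.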

Low affinity immunoglobulin gamma Fc region receptor III-B, sequence (O75015 whole entry): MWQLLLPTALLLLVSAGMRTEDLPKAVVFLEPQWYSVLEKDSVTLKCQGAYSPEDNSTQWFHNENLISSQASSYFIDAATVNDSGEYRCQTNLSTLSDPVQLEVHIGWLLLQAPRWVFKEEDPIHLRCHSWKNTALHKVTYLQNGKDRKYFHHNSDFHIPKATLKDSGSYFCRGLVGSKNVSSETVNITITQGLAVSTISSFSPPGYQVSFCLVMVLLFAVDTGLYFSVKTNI

SMILES | IC50 ([1]; read-out: IC50) [nM] | other results
Nc1cccc(Nc2nc(NCCO)nc(Nc3cccc(Nc4nc(NCCO)nc(Nc5cccc(N)c5)n4)c3)n2)c1 | 293 | –
Nc1cccc(Nc2nc(NCCO)nc(NCCc3ccc(Nc4nc(NCC(O)c5cccc(N)c5)nc(Nc5cccc(N)c5)n4)cc3)n2)c1 (stereo unspecified) | 130 | –
Nc1cccc(Nc2nc(NCCO)nc(NCCc3ccc(Nc4nc(NCCc5ccc(F)cc5)nc(Nc5cccc(N)c5)n4)cc3)n2)c1 | 531 | –
Nc1cccc(Nc2nc(NCCO)nc(NCCc3ccc(Nc4nc(NCCc5ccccc5N)nc(Nc5cccc(N)c5)n4)cc3)n2)c1 | 185 | –
NCCNc1nc(NCCO)nc(Nc2ccc(CCNc3nc(NCCO)nc(Nc4cccc(N)c4)n3)cc2)n1 | 410 | IC50 ([2]; read-out: IC50): 749 nM
Nc1cccc(Nc2nc(NCCO)nc(NCCc3ccc(Nc4nc(NCCO)nc(Nc5ccc(F)cc5)n4)cc3)n2)c1 | 361 | IC50 ([2]; read-out: IC50): 204 nM
Nc1cccc(Nc2nc(NCCO)nc(NCCc3ccc(Nc4nc(NCCO)nc(Nc5cccc(F)c5)n4)cc3)n2)c1 | 382 | IC50 ([2]; read-out: IC50): 209 nM
CS(=O)(=O)c1cccc(Nc2nc(NCCO)nc(Nc3ccc(CCNc4nc(NCCO)nc(Nc5cccc(N)c5)n4)cc3)n2)c1 | 243 | IC50 ([2]; read-out: IC50): 192 nM
OCCNc1nc(NCCc2ccc(Nc3nc(NCCO)nc(Nc4ccccc4F)n3)cc2)nc(Nc2ccccc2F)n1 | – | IC50 [1]: Not Active; IC50 [2]: Not Active
Nc1cccc(Nc2nc(NCCO)nc(NCCc3cccc(Nc4nc(NCCO)nc(Nc5cccc(N)c5)n4)c3)n2)c1 | – | IC50 [1]: Not Active
Nc1cccc(Nc2nc(NCCO)nc(NCCCCNc3nc(NCCO)nc(Nc4cccc(N)c4)n3)n2)c1 | 187 | –
Nc1cccc(Nc2nc(NCCO)nc(Nc3ccc(Nc4nc(NCCO)nc(Nc5cccc(N)c5)n4)cc3)n2)c1 | 157 | –
Nc1cccc(Nc2nc(NCCO)nc(NCCc3ccc(Nc4nc(NCCO)nc(Nc5ccc(Cl)cc5)n4)cc3)n2)c1 | 841 | IC50 ([2]; read-out: IC50): 893 nM
Nc1cccc(Nc2nc(NCCO)nc(NCCc3ccc(Nc4nc(NCCc5ccccc5)nc(Nc5cccc(N)c5)n4)cc3)n2)c1 | 449 | –
CN(C)c1ccc(CCNc2nc(Nc3ccc(CCNc4nc(NCCO)nc(Nc5cccc(N)c5)n4)cc3)nc(Nc3cccc(N)c3)n2)cc1 | 695 | –
Nc1cccc(Nc2nc(NCCO)nc(NCCc3ccc(Nc4nc(Nc5cccc(N)c5)nc(NC5CCNC5)n4)cc3)n2)c1 (stereo unspecified) | 233 | –
Nc1cccc(CNc2nc(Nc3ccc(CCNc4nc(NCCO)nc(Nc5cccc(N)c5)n4)cc3)nc(Nc3cccc(N)c3)n2)c1 | 141 | –
CC(Nc1nc(NCCO)nc(Nc2cccc(N)c2)n1)c1ccc(Nc2nc(NCCO)nc(Nc3cccc(N)c3)n2)cc1 (stereo unspecified) | – | IC50 [1]: Not Active
Nc1cccc(Nc2nc(NCCO)nc(NCCc3ccc(Nc4nc(NCCc5ccc(O)cc5)nc(Nc5cccc(N)c5)n4)cc3)n2)c1 | – | IC50 [1]: Not Active
N=C(N)CCNc1nc(NCCO)nc(NCCc2ccc(Nc3nc(NCCO)nc(Nc4cccc(F)c4)n3)cc2)n1 | – | IC50 [1]: Not Active; IC50 [2]: Not Active

The next lines start with results.

IC50 ([1]; read-out: IC50) [nM] | SMILES | other results
70 | Nc1cccc(Nc2nc(NCCO)nc(NCCOCCNc3nc(NCCO)nc(Nc4cccc(N)c4)n3)n2)c1 | IC50 ([2]; read-out: IC50): 5190 nM
118 | Nc1cccc(Nc2nc(NCCO)nc(NCCc3ccc(Nc4nc(NCCc5cccc(O)c5)nc(Nc5cccc(N)c5)n4)cc3)n2)c1 | –
56 | Nc1cccc(Nc2nc(NCCO)nc(NCCCNc3nc(NCCO)nc(Nc4cccc(N)c4)n3)n2)c1 | –
59 | CN1CCN(c2nc(Nc3ccc(CCNc4nc(NCCO)nc(Nc5cccc(N)c5)n4)cc3)nc(Nc3cccc(N)c3)n2)CC1 | –
56 | Nc1cccc(Nc2nc(NCCO)nc(NCC(O)CNc3nc(NCCO)nc(Nc4cccc(N)c4)n3)n2)c1 | –
89 | CN(C)c1nc(Nc2ccc(CCNc3nc(NCCO)nc(Nc4cccc(N)c4)n3)cc2)nc(Nc2cccc(N)c2)n1 | –
119 | Nc1cccc(CCNc2nc(Nc3ccc(CCNc4nc(NCCO)nc(Nc5cccc(N)c5)n4)cc3)nc(Nc3cccc(N)c3)n2)c1 | –
58 | Nc1cccc(Nc2nc(NCCO)nc(NCCNc3nc(NCCO)nc(Nc4cccc(N)c4)n3)n2)c1 | –
56 | Nc1cccc(Nc2nc(NCCO)nc(NCCc3ccc(Nc4nc(Nc5cccc(N)c5)nc(Nc5cccc(N)c5)n4)cc3)n2)c1 | –
89 | CN(C)CCNc1nc(Nc2ccc(CCNc3nc(NCCO)nc(Nc4cccc(N)c4)n3)cc2)nc(Nc2cccc(N)c2)n1 | –
94 | Nc1cccc(Nc2nc(NCCO)nc(NCCc3ccc(Nc4nc(NCCO)nc(NCCO)n4)cc3)n2)c1 | IC50 ([2]; read-out: IC50): 81 nM
84 | Nc1cccc(Nc2nc(NCCO)nc(NCCc3ccc(Nc4nc(NCCO)nc(Nc5cccc(N)c5)n4)cc3)n2)c1 | IC50 ([2]; read-out: IC50): 144 nM
54 | Nc1ccc(CCNc2nc(Nc3ccc(CCNc4nc(NCCO)nc(Nc5cccc(N)c5)n4)cc3)nc(Nc3cccc(N)c3)n2)cc1 | Activity [3]: Active; IC50 [4]: 12000 nM; IC50 [5]: 57000 nM; fold change (FC) [6]: 2; IC50 [7]: 83 nM; Activity [8]: Active
41 | CC(C)(CNc1nc(NCCO)nc(Nc2cccc(N)c2)n1)CNc1nc(NCCO)nc(Nc2cccc(N)c2)n1 | –
80 | Nc1cccc(Nc2nc(NCCO)nc(Nc3ccc4c(c3)CCN4c3nc(NCCO)nc(Nc4cccc(N)c4)n3)n2)c1 | –
